The values below come from ChEMBL document CHEMBL1123930, “Structure-activity relationships among di- and tetramine disulfides related to benextramine” (1987).

What all share (format): functional
For test [1], the target named is Adrenergic receptor alpha (Rattus norvegicus) (UniProt P15823+P23944+P43140+P22086+P19328+P22909). The test can be described thus: Irreversible inhibition against Norepinephrine (NE)-induced response in rat vas deferens with benextramine (BHC) as standard at a concentration of 2 x 10e-5 M. The procedure, abridged:
(§1)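 Rat vas deferens tissues were held at 32 °C under 95% O2/5% CO2 at 0.50 g loading tension, with contractions recorded by force transducer. After 1 h equilibration and a medium change, antagonist was incubated for 30 min, then drained and washed out for 30 min. Cumulative NE concentration-response curves followed. The fall in maximal response, as percent of control, is reported as mean ± SEM of five experiments.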

The species named for test [2] is Rattus norvegicus. The test can be described thus: Irreversible inhibition against Norepinephrine (NE)-induced response in rat vas deferens with benextramine (BHC) as standard at a concentration of 10e-4 M; Inactive. The gist of the method: as §1
The species named for test [3] is Rattus norvegicus. The test can be described thus: Irreversible inhibition against Norepinephrine (NE)-induced response in rat vas deferens with benextramine (BHC) as standard at a concentration of 2 x 10e-5 M; Inactive. The procedure, abridged: as §1
For test [4], the species on record is Rattus norvegicus. The test is described as follows: Irreversible inhibition against Norepinephrine (NE)-induced response in rat vas deferens with benextramine (BHC) as standard at a concentration of 10e-4 M. The gist of the method: as §1
The species entered for test [5] is Rattus norvegicus. The test can be described thus: Irreversible inhibition against Norepinephrine (NE)-induced response in rat vas deferens with benextramine (BHC) as standard at a concentration of 6 x 10e-6 M. The gist of the method: as §1

The structures appear in SMILES notation. Activity calls are given as the source filed them. No cut-off for these calls is given here.

Turning to `c1csc(CNCCCCCCNCCSSCCNCCCCCCNCc2cccs2)c1`, the inhibition in test [1] came out at 70%.
Take `CCN(CC)CCSSCCN(CC)CC`: the inhibition result in the test listed under Rattus norvegicus [2] and in the test filed under Rattus norvegicus [3] was “inactive” in each case.
As to `O=C(Cc1ccccc1)NCCCCCCNCCSSCCNCCCCCCNC(=O)Cc1ccccc1`, the inhibition in test [1] came out at 44%.
`c1ccc2c(c1)OC[C@@H](CNCCCCCCNCCSSCCNCCCCCCNC[C@@H]1COc3ccccc3O1)O2` registered an inhibition at 100 µM in the test filed under Rattus norvegicus [4] of 68%. Also, the inhibition entry in the test filed under Rattus norvegicus [3] is “inactive”.
For `C(CCCN1CCCC1)CCNCCSSCCNCCCCCCN1CCCC1`, the inhibition in test [1] was found to be 98%.
For `c1ccc2c(c1)OC[C@H](CNCCCCCCNCCSSCCNCCCCCCNC[C@H]1COc3ccccc3O1)O2`, the inhibition at 100 µM in the test listed under Rattus norvegicus [4] is 79%. Also, the inhibition result in the test filed under Rattus norvegicus [3] was “inactive”.
In the case of `C(CCCN1CCCCC1)CCNCCSSCCNCCCCCCN1CCCCC1`, the inhibition in test [1] was determined as 100%. Further, in the test filed under Rattus norvegicus [5], 6 µM produced 56% inhibition.
On the same counts, the results for `c1coc(CNCCCCCCNCCSSCCNCCCCCCNCc2ccco2)c1` are 100% and 79%.
As to `c1ccc2c(c1)CCN(CCCCCCNCCSSCCNCCCCCCN1CCc3ccccc3C1)C2`, the inhibition at 100 µM in the test filed under Rattus norvegicus [4] came to 66%. The inhibition entry in the test listed under Rattus norvegicus [3] is “inactive”.
Molecule `c1ccc2c(c1)CN(CCCCCCNCCSSCCNCCCCCCN1CNc3ccccc3C1)CN2` came in with an inhibition in test [1] of 89%.
On the same count and under the same terms, the result for `NC(CCCCCNCCSSCCNCCCCCC(N)Cc1ccccc1)Cc1ccccc1` (stereo not given) reads 57%.
Consider `Cn1ccc(CNCCCCCCNCCSSCCNCCCCCCNCc2ccn(C)c2)c1`, for which the inhibition in test [1] came to 100%. The molecule further came in with an inhibition at 6 µM in the test filed under Rattus norvegicus [5] of 54%.
In test [1], `COc1cc(C(O)CNCCCCCCNCCSSCCNCCCCCCNCC(O)c2cc(OC)c(OC)c(OC)c2)cc(OC)c1OC` (stereo not given) came in with an inhibition of 98%.
With `COc1ccccc1CNCCCCCCOCCSSCCOCCCCCCNCc1ccccc1OC`, the inhibition in test [1] was determined as 36%.
Molecule `c1ccc2c(c1)OCC(CNCCCCCCNCCSSCCNCCCCCCNCC1COc3ccccc3O1)O2` (stereo not given) showed an inhibition at 100 µM in the test filed under Rattus norvegicus [4] of 53%. Further, in the test filed under Rattus norvegicus [3], the inhibition result is “inactive”.
Regarding `OC(CNCCCCCCNCCSSCCNCCCCCCNCC(O)c1ccc2c(c1)OCO2)c1ccc2c(c1)OCO2` (stereo not given), in test [1], the inhibition was 43%.
On the same count and under the same terms, with `COc1ccc(C(O)CNCCCCCCNCCSSCCNCCCCCCNCC(O)c2ccc(OC)cc2)cc1` (stereo not given) the figure was 81%.
With `c1ccc(CNCCSSCCNCc2ccccc2)cc1`, the inhibition at 100 µM in the test listed under Rattus norvegicus [4] worked out at 48%. The molecule further returned an inhibition in test [1] of 12%.
Take `C1CCN(CCSSCCN2CCCCC2)CC1`: the inhibition result in the test filed under Rattus norvegicus [2] and in the test listed under Rattus norvegicus [3] was “inactive” throughout.
`CN(CCCCCCN1CCCC1)CCSSCCN(C)CCCCCCN1CCCC1` came in with an inhibition in test [1] of 41%.
For `OC(CNCCCCCCNCCSSCCNCCCCCCNCC(O)c1ccccc1)c1ccccc1` (stereo not given), in the test filed under Rattus norvegicus [4], the inhibition at 100 µM turned out to be 40%. Moreover, the inhibition in test [1] came out at 13%.
`CN(CCCCCCNCc1ccccc1N)CCSSCCN(C)CCCCCCNCc1ccccc1N` gave an inhibition at 100 µM in the test listed under Rattus norvegicus [4] of 38%. In addition, the inhibition result in the test filed under Rattus norvegicus [3] is “inactive”.
Regarding `COc1ccccc1COCCCCCCNCCSSCCNCCCCCCOCc1ccccc1OC`, the inhibition in test [1] is 58%.
On the same count and under the same terms, with `COc1cccc(C(O)CNCCCCCCNCCSSCCNCCCCCCNCC(O)c2cccc(OC)c2)c1` (stereo not given) the figure was 91%; with `Oc1ccc(C(O)CNCCCCCCNCCSSCCNCCCCCCNCC(O)c2ccc(O)c(O)c2)cc1O` (stereo not given), 92%.
Regarding `CC(C)(C)NCCSSCCNC(C)(C)C`, the inhibition entry in the test listed under Rattus norvegicus [2] and in the test filed under Rattus norvegicus [3] was “inactive” each time.
Consider `c1ccc2c(c1)CCN2CCCCCCNCCSSCCNCCCCCCN1CCc2ccccc21`, for which, in test [1], the inhibition was found to be 37%.
As to `c1ccc2c(c1)CN(CCCCCCNCCSSCCNCCCCCCN1COc3ccccc3C1)CO2`, 100 µM produced 34% inhibition in the test filed under Rattus norvegicus [4]. Also, the inhibition result in the test filed under Rattus norvegicus [3] is “inactive”.
In test [1], `COc1ccccc1CNCCCCCCNCCSSCCNCCCCCCNCc1ccccc1OC` [BENEXTRAMINE] showed an inhibition of 100%. Besides, the inhibition at 6 µM in the test filed under Rattus norvegicus [5] came out at 35%.
On to `c1ccc(CNCCCCCCOCCSSCCOCCCCCCNCc2ccccc2)cc1`, for which, in test [1], the inhibition was found to be 32%.
Regarding `c1ccc2c(CNCCCCCCNCCSSCCNCCCCCCNCc3c[nH]c4ccccc34)c[nH]c2c1`, in the test listed under Rattus norvegicus [4], the inhibition at 100 µM was 46%. In addition, the inhibition result in the test filed under Rattus norvegicus [3] is “inactive”.
`Nc1ccccc1CNCCCCCCNCCSSCCNCCCCCCNCc1ccccc1N` showed an inhibition in test [1] of 79%.
On the same count and under the same terms, with `CN(CCCCCCN1CCCCC1)CCSSCCN(C)CCCCCCN1CCCCC1` the figure was 34%.
On the same count and under the same terms, with `c1ccc(COCCCCCCNCCSSCCNCCCCCCOCc2ccccc2)cc1` the figure was 60%.
`COc1ccccc1C(O)CNCCCCCCNCCSSCCNCCCCCCNCC(O)c1ccccc1OC` (stereo not given) displayed an inhibition in test [1] of 82%.
In turn, `c1cc2c(cc1COCCCCCCNCCSSCCNCCCCCCOCc1ccc3c(c1)OCO3)OCO2` returned an inhibition at 100 µM in the test listed under Rattus norvegicus [4] of 45%. In the test filed under Rattus norvegicus [3], the inhibition result was “inactive”.
On the same counts, the results for `Nc1ccccc1C(=O)NCCCCCCNCCSSCCNCCCCCCNC(=O)c1ccccc1N` are 55% and “inactive”.
With `CN(CCCCCCN1CNc2ccccc2C1)CCSSCCN(C)CCCCCCN1CNc2ccccc2C1`, the inhibition at 100 µM in the test listed under Rattus norvegicus [4] was found to be 6%. In the test filed under Rattus norvegicus [3], the inhibition result was “inactive”.
The molecule `COc1ccc(C(O)CNCCCCCCNCCSSCCNCCCCCCNCC(O)c2ccc(OC)c(OC)c2)cc1OC` (stereo not given) came in with an inhibition in test [1] of 87%.
In the case of `c1ccc(CCNCCCCCCNCCSSCCNCCCCCCNCCc2ccccc2)cc1`, the inhibition at 100 µM in the test filed under Rattus norvegicus [4] turned out to be 32%. Moreover, the inhibition entry in the test listed under Rattus norvegicus [3] was “inactive”.
